Results gathered from unrelated publications.
Protocols differ between the studies behind these lines.
Target: Rhodopsin kinase GRK1 (GRK1, Homo sapiens, UniProt Q15835)
Residues used in one study (Q15835 1-563): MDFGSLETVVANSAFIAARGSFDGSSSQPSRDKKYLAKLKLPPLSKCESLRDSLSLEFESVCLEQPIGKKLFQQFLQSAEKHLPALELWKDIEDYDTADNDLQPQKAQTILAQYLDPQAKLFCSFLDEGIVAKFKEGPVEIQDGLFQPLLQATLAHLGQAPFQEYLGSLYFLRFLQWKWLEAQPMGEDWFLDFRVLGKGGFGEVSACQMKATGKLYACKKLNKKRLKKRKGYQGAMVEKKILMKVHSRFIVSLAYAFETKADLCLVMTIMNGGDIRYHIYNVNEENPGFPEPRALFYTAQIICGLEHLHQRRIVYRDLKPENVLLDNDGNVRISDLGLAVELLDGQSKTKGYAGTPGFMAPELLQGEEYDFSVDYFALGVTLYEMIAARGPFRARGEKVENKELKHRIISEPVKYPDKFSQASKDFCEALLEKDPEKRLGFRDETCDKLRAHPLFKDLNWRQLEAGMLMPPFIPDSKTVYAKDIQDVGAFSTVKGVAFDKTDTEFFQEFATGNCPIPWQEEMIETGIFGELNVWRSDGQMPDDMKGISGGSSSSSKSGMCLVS

SMILES | read-out | action | technique | tested at | quantity | result
CO[C@@H]1[C@H](N(C)C(=O)c2ccccc2)C[C@H]2O[C@]1(C)n1c3ccccc3c3c4c(c5c6ccccc6n2c5c31)C(=O)NC4 | enzyme activity | inhibitor |  | 1 µM | inhibition | 94%
COc1ccc2[nH]c3c4[nH]c5ccc(OC)cc5c4c4c(c3c2c1)C(=O)NC4=O | binding |  |  | 1 µM | remaining binding | 95%
C=CC(=O)N1CCC([C@@H]2CCNc3c(C(N)=O)c(-c4ccc(Oc5ccccc5)cc4)nn32)CC1 | enzyme activity | inhibitor |  | 1 µM | inhibition | 34%
COc1ccc2oc(-c3ccc4nc(N)oc4c3)c/c(=N\c3ccccc3NC(=O)CCN)c2c1 | binding |  |  | 1 µM | remaining binding | 98%
C1=C/COCc2cc(ccc2OCCN2CCCC2)Nc2nccc(n2)-c2cccc(c2)COC/1 | binding |  |  | 0.1 µM | remaining binding | 94%
CCCCC(=O)Nc1ccc(-c2ccc3ncn(CCC)c(=O)c3c2)cn1 | binding |  | competition with immobilised ligand | 0.5 µM | remaining binding | 96%
CC(C)S(=O)(=O)c1ccc2nccc(Nc3ccc4sc(C5CCCC5)nc4c3)c2c1 | enzyme activity | inhibitor |  | 1 µM | activity vs control | 112%
C[C@H]1CC[C@H](n2c3cnccc3c3cnc(Nc4ccc5c(n4)CCN(C(=O)CO)C5)nc32)CC1 | cell-free assay |  |  | 1 µM | remaining signal | 100%
